ChEMBL document CHEMBL2176965, “Synthesis and biological investigations of nitric oxide releasing nateglinide and meglitinide type II antidiabetic prodrugs: in-vivo antihyperglycemic activities and blood pressure lowering studies” (J Med Chem, 2012)
Active and inactive are the calls of the source. No cut-off for these calls is given here.

Legend:
Mus musculus [1] = test: Antihypertensive activity in C57BL/6 mouse assessed as reduction in diastolic blood pressure at 63.01 umol/kg, po after 1 to 3 hrs; assay type: functional, organism-based; settings: Artery
Mus musculus [2] = test: Antihypertensive activity in C57BL/6 mouse assessed as reduction in mean blood pressure at 63.01 umol/kg, po after 1 to 3 hrs; assay type: functional, organism-based
Rattus norvegicus [3] = test: Antihyperglycemic activity in streptozotocin-induced diabetic Sprague-Dawley rat assessed as reduction in blood glucose level at 63.01 umol/kg, po after 24 hrs relative to control; assay type: functional, organism-based
In short: (§1)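 Male Sprague−Dawley rats (300−350 g) made diabetic with streptozotocin 65 mg/kg ip in citrate buffer pH 4.5, nonfasting. Animals with blood glucose 20−30 mmol/L at 48 h were selected, n = 4 per group. Oral dose 63.01 μmol/kg in water with 1% methyl cellulose; vehicle controls. Tail-vein glucose read by glucometer at 1, 3, 6, 24 h; change expressed as % of the 0 h level.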

[4] = Induction of NO release in PBS buffer in presence of rat serum at pH 7.4 incubated for 24 hrs; set-up: concentration or dose not given beside the values; settings: pH 7.4, 24 h
In short: (§2)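 Compound (2.4 mL of 5.0 × 10−2 mM) incubated at 37 °C in PBS pH 7.4 with 90 μL rat serum, a source of nonspecific esterases, for 1, 3, 6 or 24 h. NO measured as nitrite by Griess reaction and expressed as % released.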

[5] = Induction of NO release in PBS buffer in presence of rat serum at pH 7.4 incubated for 6 hrs; set-up: concentration or dose not given beside the values; settings: pH 7.4, 6 h; in short: as §2
[6] = Induction of NO release in PBS buffer in presence of rat serum at pH 7.4 incubated for 1 hr; set-up: concentration or dose not given beside the values; settings: pH 7.4, 1 h; in short: as §2
[7] = Induction of NO release in PBS buffer at pH 7.4 incubated for 24 hrs; assay type: physicochemical; set-up: concentration or dose not given beside the values; settings: pH 7.4, 24 h
In short: (§3)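 Compound (2.4 mL of 5.0 × 10−2 mM) incubated at 37 °C in phosphate buffer pH 7.4 for 1, 4, 6 or 24 h. Released NO quantified indirectly as nitrite by Griess reaction and expressed as % NO released.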

[8] = Induction of NO release in PBS buffer at pH 7.4 incubated for 6 hrs; assay type: physicochemical; set-up: concentration or dose not given beside the values; settings: pH 7.4, 6 h; in short: as §3
[9] = Induction of NO release in PBS buffer at pH 7.4 incubated for 4 hrs; assay type: physicochemical; set-up: concentration or dose not given beside the values; settings: pH 7.4, 4 h; in short: as §3
[10] = Induction of NO release in PBS buffer at pH 7.4 incubated for 1 hr; assay type: physicochemical; set-up: concentration or dose not given beside the values; settings: pH 7.4, 1 h; in short: as §3
Mus musculus [11] = test: Effect on heart rate in C57BL/6 mouse at 63.01 umol/kg, po after 6 hrs (reference value: 439 bpm); assay type: ADME, organism-based; settings: in vivo
Mus musculus [12] = test: Effect on heart rate in C57BL/6 mouse at 63.01 umol/kg, po after 3 hrs (reference value: 448 bpm); assay type: ADME, organism-based; settings: in vivo
Mus musculus [13] = test: Effect on heart rate in C57BL/6 mouse at 63.01 umol/kg, po after 1 hr (reference value: 449 bpm); assay type: ADME, organism-based; settings: in vivo
Mus musculus [14] = test: Antihypertensive activity in C57BL/6 mouse assessed as reduction in systolic blood pressure at 63.01 umol/kg, po after 6 hrs (reference value: 126.2 mmHg); assay type: functional, Artery
Mus musculus [15] = test: Antihypertensive activity in C57BL/6 mouse assessed as reduction in systolic blood pressure at 63.01 umol/kg, po after 1 hr (reference value: 126.5 mmHg); assay type: functional, Artery
Rattus norvegicus [16] = test: Induction of hyperglycemia in streptozotocin-induced diabetic Sprague-Dawley rat assessed as increase in blood glucose level at 63.01 umol/kg, po after 24 hrs relative to control; assay type: organism-based; settings: in vivo; in short: as §1
Rattus norvegicus [17] = test: Antihyperglycemic activity in streptozotocin-induced diabetic Sprague-Dawley rat assessed as reduction in blood glucose level at 63.01 umol/kg, po after 3 hrs relative to control; assay type: functional; set-up: scale not given: the % may be the effect or the level left; in short: as §1
Rattus norvegicus [18] = test: Antihyperglycemic activity in streptozotocin-induced diabetic Sprague-Dawley rat assessed as reduction in blood glucose level at 63.01 umol/kg, po after 1 hr relative to control; assay type: functional; set-up: scale not given: the % may be the effect or the level left; in short: as §1
[19] = Induction of NO release in PBS buffer in presence of rat serum at pH 7.4 incubated for 3 hrs; set-up: concentration or dose not given beside the values; settings: pH 7.4, 3 h
Rattus norvegicus [20] = test: Induction of hyperglycemia in streptozotocin-induced diabetic Sprague-Dawley rat assessed as increase in blood glucose level at 63.01 umol/kg, po after 24 hrs relative to control; settings: in vivo
Rattus norvegicus [21] = test: Antihyperglycemic activity in streptozotocin-induced diabetic Sprague-Dawley rat assessed as reduction in blood glucose level at 63.01 umol/kg, po after 6 hrs relative to control; assay type: functional; in short: as §1
Rattus norvegicus [22] = organism: Rattus norvegicus; test: Activation of soluble guanylyl cyclase in rat superior mesenteric arteries assessed as reversal of phenylephrine-induced tone in presence of ODQ at 1 uM by wire myography
In short: (§4)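 Denudation confirmed by no relaxation to acetylcholine (10 μM). Tone raised to 75% of maximal with phenylephrine (1−3 μM). Compounds added at 1 μM, without or with ODQ (10 μM), a soluble guanylyl cyclase inhibitor.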

Rattus norvegicus [23] = organism: Rattus norvegicus; test: Activation of soluble guanylyl cyclase in rat superior mesenteric arteries assessed as reversal of phenylephrine-induced tone at 1 uM by wire myography; in short: as §4
Mus musculus [24] = test: Antihypertensive activity in C57BL/6 mouse assessed as reduction in systolic blood pressure at 63.01 umol/kg, po after 3 hrs (reference value: 118.3 mmHg); assay type: functional, Artery
Mus musculus [25] = test: Antihypertensive activity in C57BL/6 mouse assessed as reduction in diastolic blood pressure at 63.01 umol/kg, po after 3 hrs; assay type: functional, organism-based; settings: Artery

Activity [4] [%] | Activity [5] [%] | Activity [6] [%] | Activity [7] [%] | Activity [8] [%] | Activity [9] [%] | Activity [10] [%] | Activity [19] [%] | Compound | Activity (Mus musculus [1]) | Activity (Mus musculus [2]) | Activity (Mus musculus [11]) [bpm] | Activity (Mus musculus [12]) [bpm] | Activity (Mus musculus [13]) [bpm] | Activity (Mus musculus [14]) [mmHg] | Activity (Mus musculus [15]) [mmHg] | Activity (Rattus norvegicus [16]) | Activity (Rattus norvegicus [17]) [%] | Activity (Rattus norvegicus [18]) [%] | Activity (Rattus norvegicus [20]) | Activity (Rattus norvegicus [21]) | further results
60.5 | 59.2 | 37.6 | 8.9 | 7.2 | 5.7 | 5.1 | 51.7 | COc1ccc(Cl)cc1C(=O)NCCc1ccc(C(=O)OCO/N=[N+](\[O-])N2CCCC2)cc1 | Active | Active | 435 | 458 | 454 | 103.4 | 90.3 | Non-toxic | 12.5 | 20 | Non-toxic |  | Activity (Rattus norvegicus [3]): inactive
 |  |  |  |  |  |  |  | COc1ccc(Cl)cc1C(=O)NCCc1ccc(C(=O)O)cc1 [MEGLITINIDE] |  |  |  |  |  |  |  |  | 8.8 | 30.5 |  | Active | Activity (Rattus norvegicus [3]): inactive
6.3 | 3.9 | 1.3 | 9.2 | 7.7 | 7.5 | 6.7 | 1.9 | CC(C)[C@H]1CC[C@H](C(=O)N[C@H](Cc2ccccc2)C(=O)OCCO[N+](=O)[O-])CC1 |  |  | 435 | 458 | 454 | 103.4 | 129.9 | Non-toxic | 13.4 | 8.2 | Non-toxic | 20.5% | Activity (Rattus norvegicus [22]): inactive; Activity (Rattus norvegicus [23]): Active
3.8 | 2.6 | 2.1 | 9.4 | 7.7 | 7.2 | 4.1 | 2.3 | COc1ccc(Cl)cc1C(=O)NCCc1ccc(C(=O)OCCO[N+](=O)[O-])cc1 | Active | Active | 435 | 458 | 454 | 103.4 | 105.8 | Non-toxic | 12.5 | 20 | Non-toxic | Active | Activity (Rattus norvegicus [3]): inactive
72.2 | 57.2 | 44.9 | 61.3 | 58.8 | 5.1 | 4.4 | 50.2 | CCN(CC)/[N+]([O-])=N\OCOC(=O)[C@@H](Cc1ccccc1)NC(=O)[C@H]1CC[C@H](C(C)C)CC1 | Active | Active | 435 | 458 | 454 | 134.4 | 113 | Non-toxic | 23.5 | 21.1 | Non-toxic | 34.1% | Activity (Rattus norvegicus [22]): inactive; Activity (Rattus norvegicus [23]): Active; Activity (Mus musculus [24]): 98.1 mmHg
65.3 | 50.1 | 40.2 | 59.9 | 52.7 | 6.8 | 6.7 | 47.2 | CC(C)[C@H]1CC[C@H](C(=O)N[C@H](Cc2ccccc2)C(=O)OCO/N=[N+](/[O-])N2CCCC2)CC1 |  | Active | 435 | 458 | 454 | 134.3 | 108.4 | 48.7% | 22.6 | 8.1 |  | inactive | Activity (Mus musculus [25]): inactive; Activity (Mus musculus [24]): 106.2 mmHg
63.6 | 61.5 | 54.5 | 6.5 | 6.1 | 6 | 4.2 | 55.9 | CCN(CC)/[N+]([O-])=N/OCOC(=O)c1ccc(CCNC(=O)c2cc(Cl)ccc2OC)cc1 | Active | Active | 435 | 458 | 454 | 103.4 | 96.8 | Non-toxic | 12.5 | 20 | Non-toxic | Active | Activity (Rattus norvegicus [3]): inactive
 |  |  |  |  |  |  |  | CC(C)[C@H]1CC[C@H](C(=O)N[C@H](Cc2ccccc2)C(=O)O)CC1 [NATEGLINIDE] |  |  |  |  |  |  |  |  | 26.4 | 13.8 |  | 30.6% | 
